Measurements reported in ChEMBL document CHEMBL1141286, “Benzochromenones from the marine crinoid Comantheria rotula inhibit hypoxia-inducible factor-1 (HIF-1) in cell-based reporter assays and differentially suppress the growth of certain tumor cell lines” (J Nat Prod, 2007).

What was measured:
T47D = assay: Growth inhibition of human T47D cells; type: functional; conditions: for TGI: read-out: Log TGI (converted)
COLO 205 = assay: Growth inhibition of human COLO205 cells; type: functional; conditions: for CC50: read-out: Log LC50 (the source's name) (converted); for TGI: read-out: Log TGI (converted)
SF-295 = assay: Growth inhibition of human SF295 cells; type: functional; conditions: for TGI: read-out: Log TGI (converted)
CCRF-CEM = assay: Growth inhibition of human CCRF-CEM cells; type: functional; conditions: for TGI: read-out: Log TGI (converted)
PC-3 = assay: Growth inhibition of human PC3 cells; type: functional; conditions: for TGI: read-out: Log TGI (converted)
IGROV-1 = assay: Growth inhibition of human IGROV1 cells; type: functional; conditions: for CC50: read-out: Log LC50 (the source's name) (converted); for TGI: read-out: Log TGI (converted)
[1] = biological target: Hypoxia inducible factors; HIF-1-alpha, HIF-2-alpha (Homo sapiens, UniProt Q16665+Q99814); assay: Inhibition of HIF1 activation in human T47D cells by TK-luciferase assay; type: cell-based
Outline: (§1)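 HIF-1 reporter (pHRE-TK-Luc) assays in transfected PC-3 or T47D cells; HIF-1 induced by hypoxia or by the hypoxia mimetic 1,10-phenanthroline (10 μM); compounds at half-log concentrations; luciferase activity measured; IC50 from experiments in triplicate.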

HCT-15 = assay: Growth inhibition of human HCT15 cells; type: functional; conditions: for CC50: read-out: Log LC50 (the source's name) (converted); for TGI: read-out: Log TGI (converted)
[2] = Inhibition of HIF1 activation in PC3 cells by TK-luciferase assay; type: cell-based; conditions: Homo sapiens, PC-3; outline: as §1
SK-MEL-2 = assay: Growth inhibition of human SK-MEL2 cells; type: functional; conditions: for TGI: read-out: Log TGI (converted)
SW-620 = assay: Growth inhibition of human SW620 cells; type: functional; conditions: for CC50: read-out: Log LC50 (the source's name) (converted); for TGI: read-out: Log TGI (converted)
[3] = Growth inhibition of human OVACAR3 cells; type: functional; conditions: for CC50: read-out: Log LC50 (the source's name) (converted); for TGI: read-out: Log TGI (converted)
ACHN = assay: Growth inhibition of human ACHN cells; type: functional; conditions: for CC50: read-out: Log LC50 (the source's name) (converted); for TGI: read-out: Log TGI (converted)
OVCAR-5 = assay: Growth inhibition of human OVACAR5 cells; type: functional; conditions: for TGI: read-out: Log TGI (converted)
NCI-H23 = assay: Growth inhibition of human NCI-H23 cells; type: functional; conditions: for CC50: read-out: Log LC50 (the source's name) (converted); for TGI: read-out: Log TGI (converted)
MCF7 = assay: Growth inhibition of human MCF7 cells; type: functional; conditions: for TGI: read-out: Log TGI (converted)
UACC-257 = assay: Growth inhibition of human UACC257 cells; type: functional; conditions: for TGI: read-out: Log TGI (converted)
SK-MEL-28 = assay: Growth inhibition of human SK-MEL28 cells; type: functional; conditions: for CC50: read-out: Log LC50 (the source's name) (converted); for TGI: read-out: Log TGI (converted)
DU-145 = assay: Growth inhibition of human DU145 cells; type: functional; conditions: for CC50: read-out: Log LC50 (the source's name) (converted); for TGI: read-out: Log TGI (converted)
SN12C = assay: Growth inhibition of human SN12C cells; type: functional; conditions: for TGI: read-out: Log TGI (converted)
MDA-MB-435 = assay: Growth inhibition of human MDA-MB-435 cells; type: functional; conditions: for TGI: read-out: Log TGI (converted)
UACC-62 = assay: Growth inhibition of human UACC62 cells; type: functional; conditions: for TGI: read-out: Log TGI (converted)
SNB-75 = assay: Growth inhibition of human SNB75 cells; type: functional; conditions: for TGI: read-out: Log TGI (converted)

CCCc1cc(=O)c2c(OC)c3c(OC)cc(OC)cc3cc2o1
GI50 (T47D): 16.6 µM
LC50 (T47D): > 100 µM
TGI (T47D): > 100 µM
GI50 (COLO 205): > 100 µM
CC50 (COLO 205): > 100 µM
TGI (COLO 205): > 100 µM
GI50 (SF-295): 53.7 µM
LC50 (SF-295): > 100 µM
TGI (SF-295): > 100 µM
GI50 (CCRF-CEM): 58.9 µM
LC50 (CCRF-CEM): > 100 µM
TGI (CCRF-CEM): 100 µM
GI50 (PC-3): 51.3 µM
LC50 (PC-3): > 100 µM
TGI (PC-3): > 100 µM
GI50 (IGROV-1): 60.3 µM
CC50 (IGROV-1): > 100 µM
TGI (IGROV-1): > 100 µM
IC50 [1]: 3.9 µM
GI50 (HCT-15): 35.5 µM
CC50 (HCT-15): > 100 µM
TGI (HCT-15): > 100 µM
IC50 [2]: > 10 µM
GI50 (SK-MEL-2): > 100 µM
LC50 (SK-MEL-2): > 100 µM
TGI (SK-MEL-2): > 100 µM
GI50 (SW-620): > 100 µM
CC50 (SW-620): > 100 µM
TGI (SW-620): > 100 µM
GI50 [3]: 38.9 µM
CC50 [3]: > 100 µM
TGI [3]: > 100 µM
GI50 (ACHN): > 100 µM
CC50 (ACHN): > 100 µM
TGI (ACHN): > 100 µM
GI50 (OVCAR-5): > 100 µM
LC50 (OVCAR-5): > 100 µM
TGI (OVCAR-5): > 100 µM
GI50 (NCI-H23): > 100 µM
CC50 (NCI-H23): > 100 µM
TGI (NCI-H23): > 100 µM
GI50 (MCF7): 93.3 µM
LC50 (MCF7): > 100 µM
TGI (MCF7): > 100 µM
GI50 (UACC-257): > 100 µM
LC50 (UACC-257): > 100 µM
TGI (UACC-257): > 100 µM
GI50 (SK-MEL-28): > 100 µM
CC50 (SK-MEL-28): > 100 µM
TGI (SK-MEL-28): > 100 µM
GI50 (DU-145): 81.3 µM
CC50 (DU-145): > 100 µM
TGI (DU-145): > 100 µM
GI50 (SN12C): > 100 µM
LC50 (SN12C): > 100 µM
TGI (SN12C): > 100 µM
GI50 (MDA-MB-435): 97.7 µM
LC50 (MDA-MB-435): > 100 µM
TGI (MDA-MB-435): > 100 µM
GI50 (UACC-62): > 100 µM
LC50 (lethal concentration, 50% cell kill) (UACC-62): > 100 µM
TGI (UACC-62): > 100 µM
GI50 (SNB-75): 74.1 µM
LC50 (SNB-75): > 100 µM
TGI (SNB-75): > 100 µM

COc1cc(O)cc2cc3oc(C)cc(=O)c3c(OC)c12 [COMANTHERIN]
GI50 (T47D): 81.3 µM
LC50 (T47D): > 100 µM
TGI (T47D): > 100 µM
GI50 (COLO 205): > 100 µM
CC50 (COLO 205): > 100 µM
TGI (COLO 205): > 100 µM
GI50 (SF-295): > 100 µM
LC50 (SF-295): > 100 µM
TGI (SF-295): > 100 µM
GI50 (CCRF-CEM): 2.09 µM
LC50 (CCRF-CEM): > 100 µM
TGI (CCRF-CEM): > 100 µM
GI50 (PC-3): 85.1 µM
LC50 (PC-3): > 100 µM
TGI (PC-3): > 100 µM
GI50 (IGROV-1): > 100 µM
CC50 (IGROV-1): > 100 µM
TGI (IGROV-1): > 100 µM
IC50 [1]: 2.9 µM
GI50 (HCT-15): > 100 µM
CC50 (HCT-15): > 100 µM
TGI (HCT-15): > 100 µM
IC50 [2]: 10 µM
GI50 (SK-MEL-2): > 100 µM
LC50 (SK-MEL-2): > 100 µM
TGI (SK-MEL-2): > 100 µM
GI50 (SW-620): > 100 µM
CC50 (SW-620): > 100 µM
TGI (SW-620): > 100 µM
GI50 [3]: > 100 µM
CC50 [3]: > 100 µM
TGI [3]: > 100 µM
GI50 (ACHN): > 100 µM
CC50 (ACHN): > 100 µM
TGI (ACHN): > 100 µM
GI50 (OVCAR-5): > 100 µM
LC50 (OVCAR-5): > 100 µM
TGI (OVCAR-5): > 100 µM
GI50 (NCI-H23): > 100 µM
CC50 (NCI-H23): > 100 µM
TGI (NCI-H23): > 100 µM
GI50 (MCF7): > 100 µM
LC50 (MCF7): > 100 µM
TGI (MCF7): > 100 µM
GI50 (UACC-257): > 100 µM
LC50 (UACC-257): > 100 µM
TGI (UACC-257): > 100 µM
GI50 (SK-MEL-28): > 100 µM
CC50 (SK-MEL-28): > 100 µM
TGI (SK-MEL-28): > 100 µM
GI50 (DU-145): > 100 µM
CC50 (DU-145): > 100 µM
TGI (DU-145): > 100 µM
GI50 (SN12C): > 100 µM
LC50 (SN12C): > 100 µM
TGI (SN12C): > 100 µM
GI50 (MDA-MB-435): > 100 µM
LC50 (MDA-MB-435): > 100 µM
TGI (MDA-MB-435): > 100 µM
GI50 (UACC-62): > 100 µM
LC50 (lethal concentration, 50% cell kill) (UACC-62): > 100 µM
TGI (UACC-62): > 100 µM
GI50 (SNB-75): > 100 µM
LC50 (SNB-75): > 100 µM
TGI (SNB-75): > 100 µM
